# Test results as given in ChEMBL document CHEMBL3272335, “Dibenz[b,e]oxepinalkanoic acids as nonsteroidal antiinflammatory agents. 1. 6,11-Dihydro-11-oxodibenz]b,e]oxepin-2-acetic acids” (J Med Chem, 1977).
# Legend:
# [1] = tested on: Rattus norvegicus; assay: Antiinflammatory activity in Wistar rat assessed as inhibition of carrageenan-induced paw edema at 50 mg/kg, po administered 1 hr prior to carrageenan challenge measured 3 hrs post-carrageenan injection; format: functional
# Outline: (§1)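 Female Carworth Wistar rats (120-150 g), ten per group, are fasted 12-16 h with water allowed. Compounds are given orally as an aqueous Tween 80 suspension (10 ml/kg); controls get vehicle. After 1 h, 0.1 ml of 1% carrageenan is injected subplantar into the left hind paw. Paw volume is read by mercury displacement before and 3 h after injection. Result is % edema difference versus control.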
# [2] = tested on: Rattus norvegicus; assay: Antiinflammatory activity in po dosed Wistar rat assessed as inhibition of carrageenan-induced paw edema administered 1 hr prior to carrageenan challenge measured 3 hrs post-carrageenan injection; format: functional; outline: as §1
# [3] = tested on: Mus musculus; assay: Analgesic activity in po dosed CD-1 mouse assessed as inhibition of phenylquinone-induced writhing administered prior to phenylquinone challenge measured 5 mins after phenylquinone injection; format: functional; details: CD-1, po
# Outline: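 Male CD-1 Charles River mice (18-24 g), fed ad libitum, are dosed orally with drug as an aqueous suspension with Tween 80 (10 ml/kg); controls get vehicle. Phenylquinone (0.125% in 5% aqueous ethanol) is given ip at 10 ml/kg at the peak-activity time. Writhes are counted for 10 min, starting 5 min post-injection. Ten mice per group, four doses. Result is % inhibition of writhes versus control; ED50 by Litchfield-Wilcoxon.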
# [4] = tested on: Rattus norvegicus; assay: Antiinflammatory activity against Mycobacterium butyricum adjuvant-induced polyarthritis in po dosed Lewis albino rat assessed as decrease in non-injected paw edema administered daily for 21 days […]; format: functional
# Outline: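 Female Charles River-Lewis albino rats, 150-170 g, groups of ten, housed singly; heat-killed dry Mycobacterium butyricum in white paraffin oil (0.5 mg/0.1 ml) injected into left hind paw. Oral dosing as aqueous suspension with Tween 80 (10 ml/kg), starting the day before adjuvant and daily for 21 days; vehicle controls. Paw volume by mercury displacement from injection day onward; ED50 by Litchfield-Wilcoxon with 95% confidence limits.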
# [5] = Ulcerogenicity in po dosed Wistar rat assessed as induction of gastric irritation; format: toxicity, organism-based, Stomach; details: in vivo, read-out: ID50 (the source's name)
# Outline: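 Groups of eight male Wistar rats (150-175 g) are fasted 48 h with water allowed, then dosed orally (10 ml/kg); controls get vehicle. Rats are killed at 3, 5 and 7 h post-dose, and stomach and intestines are examined for erosion, ulcer or perforation. ID50 is the dose causing irritation in 50% of animals.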
# [6] = Therapeutic ratio of ID50 for ulcerogenicity in Wistar rat to ED50 for antiinflammatory activity against Mycobacterium butyricum adjuvant-induced polyarthritis in Lewis albino rat adjuvant treated paw; format: ADME; details: in vivo, read-out: TI
# Outline: (§2)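 Ratio of the gastric irritation ID50 (oral dose, Wistar rats, lesions scored as irritation in 50% of animals) to the adjuvant polyarthritis ED50 (Lewis rats, 21-day oral dosing). The ED50 is taken from the adjuvant-injected paw or the noninjected paw, with paw volume measured by mercury displacement.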
# [7] = tested on: Rattus norvegicus; assay: Antiinflammatory activity against Mycobacterium butyricum adjuvant-induced polyarthritis in po dosed Lewis albino rat assessed as decrease in adjuvant treated paw edema administered daily for 21 days […]; format: functional
# Outline: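 Female Charles River-Lewis albino rats (150-170 g), ten per group, housed individually. Heat-killed Mycobacterium butyricum in paraffin oil (0.5 mg/0.1 ml) is injected into the left hind paw. Oral dosing starts the day before adjuvant and continues daily for 21 days, using a Tween 80 aqueous suspension. Paw volume is measured by mercury displacement from injection day onward. ED50 by Litchfield-Wilcoxon, with 95% confidence limits.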
# [8] = Therapeutic ratio of ID50 for ulcerogenicity in Wistar rat to ED50 for antiinflammatory activity against Mycobacterium butyricum adjuvant-induced polyarthritis in Lewis albino rat non-injected paw; format: ADME; details: in vivo, read-out: TI; outline: as §2
SMILES,ED50 [2] [mg/kg],ED50 [3] [mg/kg],other results
O=C(O)Cc1ccc2c(c1)C(=O)c1ccccc1CS2,–,–,inhibition in vivo at 50 mg/kg [1]: 42.7%
NC(=O)Cc1ccc2c(c1)C(=O)c1ccccc1CO2,> 100,> 100,–
O=C(O)Cc1ccc2c(c1)Cc1ccccc1CO2,200,–,–
COC(=O)Cc1ccc2c(c1)C(=O)c1ccccc1CO2,31,26.6,–
CCOC(=O)Cc1ccc2c(c1)C(=O)c1ccccc1CO2,6.85,> 50,–
O=C(O)Cc1ccc2c(c1)C(=O)c1ccc(Cl)cc1CO2,26.5,34.3,–
COc1ccc2c(c1)COc1ccc(CC(=O)O)cc1C2=O,58.6,> 50,–
O=C(O)Cc1ccc2c(c1)C(=O)c1cc(Cl)ccc1CO2,> 50,> 50,–
CCCOC(=O)Cc1ccc2c(c1)C(=O)c1ccccc1CO2,3.55,16.7,–
CC(C)OC(=O)Cc1ccc2c(c1)C(=O)c1ccccc1CO2,6.84,< 50,–
CCCCOC(=O)Cc1ccc2c(c1)C(=O)c1ccccc1CO2,14.7,12.7,–
CCCCCOC(=O)Cc1ccc2c(c1)C(=O)c1ccccc1CO2,2.9,> 50,–
O=C(Cc1ccc2c(c1)C(=O)c1ccccc1CO2)OCc1ccccc1,> 50,–,–
O=C(O)Cc1cc(Cl)c2c(c1)C(=O)c1ccccc1CO2,> 50,–,–
O=C(O)Cc1ccc2c(c1)C(=O)c1cccc(Cl)c1CO2,< 50,> 50,–
O=C(O)Cc1ccc2c(c1)C(=O)c1cc(F)ccc1CO2,356,–,–
O=C(O)Cc1ccc2c(c1)C(=O)c1cc(C(F)(F)F)ccc1CO2,> 50,–,–
Cc1cccc2c1C(=O)c1cc(CC(=O)O)ccc1OC2,> 50,–,–
OCCc1ccc2c(c1)C(O)c1ccccc1CO2 (centres undefined),> 200,–,–
COC(=O)Cc1ccc2c(c1)C(O)c1ccccc1CO2 (centres undefined),> 200,–,–
COC(=O)Cc1ccc2c(c1)C(OC)c1ccccc1CO2 (centres undefined),> 200,–,–
COc1ccc2c(c1)c(CC(=O)O)c(C)n2C(=O)c1ccc(Cl)cc1 [INDOMETHACIN],–,0.7,ED50 [4]: 0.27 mg/kg; TD50 [5]: 1.8 mg/kg; selectivity ratio [6]: 3.8; ED50 [7]: 0.47 mg/kg; selectivity ratio [8]: 6.7
O=C(O)Cc1ccc2c(c1)C(=O)c1ccccc1CO2 [ISOXEPAC],–,7.57,ED50 [4]: 1.06 mg/kg; TD50 [5]: 82.5 mg/kg; selectivity ratio [6]: 39; ED50 [7]: 2.1 mg/kg; selectivity ratio [8]: 78
